Test results: ChEMBL document CHEMBL2331523, “Regioselective synthesis of isoxazole-mercaptobenzimidazole hybrids and their in vivo analgesic and anti-inflammatory activity studies” (2013)

Columns and labels:
Format in all cases: functional
Mus musculus = experiment: Analgesic activity in mouse assessed as increase in paw withdrawal latency at 50 mg/kg after 120 mins by hot plate test (reference value: 6.07 +/- 0.057 secs)
Rattus norvegicus [1] = experiment: Antiinflammatory activity in rat assessed as inhibition of carrageenan-induced paw oedema at 50 mg/kg after 60 mins relative to untreated control; conditions: 1 h
Outline: (§1)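 Carrageenan-induced hind-paw oedema (Winter method). The text names both rats and mice. Test agents dosed at 100 mg/kg body weight, reference at 50 mg/kg body weight. Paw thickness measured in mm at 60 and 180 min after carrageenan injection. Percent oedema inhibition calculated against the saline control group. Six animals per group, mean ± SD. One-way ANOVA with Newman-Keuls test.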

Rattus norvegicus [2] = experiment: Antiinflammatory activity in rat assessed as inhibition of carrageenan-induced paw oedema at 50 mg/kg after 180 mins relative to untreated control; conditions: 3 h; outline: as §1

SMILES | Time (Mus musculus) [s] | inhibition in vivo at 50 mg/kg (Rattus norvegicus [1]) [%] | inhibition in vivo at 50 mg/kg (Rattus norvegicus [2]) [%]
CC(C)=CCN1CC[C@]2(C)c3cc(O)ccc3C[C@H]1[C@H]2C [(+)-PENTAZOCINE] | 14.1 |  | 
O=C(O)Cc1ccccc1Nc1c(Cl)cccc1Cl [DICLOFENAC] |  | 44.5 | 45.8
